Assay results: ChEMBL document CHEMBL1154478, “Novel imidazo[1,2-a]naphthyridinic systems (part 1): synthesis, antiproliferative and DNA-intercalating activities” (2008)
Calls of active or inactive are those of the source. The rule behind the calls is not given here.

Experiments:
HT-1080 = assay: Antiproliferative activity against human HT1080 cells after 48 hrs by SRB assay; type: functional; conditions: HT-1080, 48 h
Summary of the method: (§1)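 Cells were grown in high-glucose DMEM with 5% defined bovine calf serum and pre-incubated 24 h at 37 °C in 5% CO2. Drugs were freshly dissolved in DMSO, diluted in medium and added in serial dilutions, with DMSO kept below 0.5%, and incubated 48 h. Cells were fixed with cold TCA (10% final, 60 min at 4 °C), stained 15 min with 0.1% SRB in 1% acetic acid, and the dye solubilized in Tris base. Absorbance was read at 585 nm and growth inhibition % calculated against a control plate fixed on the treatment day.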

M21 = assay: Antiproliferative activity against human M21 cells after 48 hrs by SRB assay; type: functional; conditions: M21, 48 h; summary of the method: as §1
HT-29 = assay: Antiproliferative activity against human HT-29 cells after 48 hrs by SRB assay; type: functional; conditions: HT-29, 48 h; summary of the method: as §1
MCF7 [1] = assay: Antiproliferative activity against human MCF7 cells after 48 hrs by SRB assay; type: functional; conditions: MCF7, 48 h; summary of the method: as §1
MCF7 [2] = assay: Cell cycle arrest in human MCF7 cells assessed as accumulation at G2/M phase at 6.6 uM after 24 hrs by flow cytometry; type: functional, cell-based
Summary of the method: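 Exponentially growing MCF-7 cells were exposed to compound or DMSO control for 4, 24 or 48 h and analysed by flow cytometry with 488 nm argon laser excitation. Cell-cycle distribution was expressed as the treated/control ratio.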

[3] = Binding affinity to pGEM-9Zf(-) DNA assessed as effect on DNA migration at 40 uM by gel electrophoresis
Summary of the method: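 Human topo1 was then added and the mix held 2 h at 37 °C in the dark. The reaction was stopped with SDS and proteinase K (1 h, 45 °C). Products were run on 1% agarose with 0.1% SDS in TBE (16 h, 1.25 V/cm), stained with ethidium bromide, and re-run 2 h at 2 V/cm. Ethidium bromide served as the intercalation reference and camptothecin as the poison control.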

Row | Compound | GI50 (HT-1080) [µM] | GI50 (M21) [µM] | GI50 (HT-29) [µM] | GI50 (MCF7 [1]) [µM] | Activity (MCF7 [2]) | Activity [3]
1 | O=C1CCCc2nc3c(ccn4ccnc34)cc21 | > 100 | > 100 | > 100 | > 100 | – | –
2 | Cc1cc2c(ccc3nccn32)nc1C | > 100 | > 100 | > 100 | > 100 | – | –
3 | c1ccc(-c2ccc3c(ccc4nccn43)n2)cc1 | 43.3 | 70.1 | 55.8 | 51.8 | – | –
4 | c1ccc2cc3nc4c(ccn5ccnc45)cc3cc2c1 | 20.7 | 25.2 | 18.3 | 21.5 | – | –
5 | CCc1ccc2ccn3ccnc3c2n1 | > 100 | > 100 | > 100 | > 100 | – | –
6 | CCOC(=O)C1CCc2nc3c(ccn4ccnc34)cc2C1 (stereo not drawn) | 64.9 | 80.3 | 79.6 | 57.7 | – | –
7 | c1ccc2c(c1)CCc1nc3c(ccn4ccnc34)cc1-2 | 41.4 | 64.8 | 49.2 | 46.5 | – | –
8 | CCc1ccc2c(ccc3nccn32)n1 | > 100 | > 100 | > 100 | > 100 | – | –
9 | Cc1ccc2ccn3ccnc3c2n1 | > 100 | > 100 | > 100 | > 100 | – | –
10 | c1ccc2c(c1)CCc1cc3ccn4ccnc4c3nc1-2 | 13.4 | 8.1 | 7.2 | 6.6 | Active | Active
11 | O=C1CCCc2nc3ccc4nccn4c3cc21 | > 100 | > 100 | > 100 | > 100 | – | –
12 | Cc1ccc2c(ccc3nccn32)n1 | > 100 | > 100 | > 100 | > 100 | – | –
13 | Cc1cc2ccn3ccnc3c2nc1C | > 100 | > 100 | > 100 | > 100 | – | –
14 | c1cn2c(ccc3nc4c(cc32)CCCC4)n1 | > 100 | > 100 | > 100 | > 100 | – | –
15 | CCOC(=O)C1CCc2nc3ccc4nccn4c3cc2C1 (stereo not drawn) | > 100 | > 100 | > 100 | > 100 | – | –
16 | c1ccc2c(c1)CCc1cc3c(ccc4nccn43)nc1-2 | 32.7 | 52 | 27.8 | 20.9 | – | –
17 | c1ccc(-c2ccc3ccn4ccnc4c3n2)cc1 | 57.7 | 56.5 | 48.4 | 60.5 | – | –
18 | c1cn2ccc3cc4c(nc3c2n1)CCCC4 | > 100 | > 100 | > 100 | > 100 | – | –
19 | COc1cc(NS(C)(=O)=O)ccc1Nc1c2ccccc2nc2ccccc12 [AMSACRINE] | 1.6 | 49.6 | 16.8 | 5.6 | – | –
